Assay results from PMC10558795 (Redox Biology, 2023).
Read-outs that look alike come from different tables or passages of the source.

Key:
[1] = system: NRF2 and NQO1 expression in NRF2^Mut-KYSE180 cells; assay: Western blotting of NRF2 and NQO1 expression in KYSE180 cells; type: cell-based, human
Outline: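 NRF2-mutant KYSE180 cells (37 °C, 5% CO₂) treated with test compound; nuclear and cytosolic fractions prepared with a nuclear extraction kit. Proteins separated by SDS-PAGE onto nitrocellulose, primary antibody overnight at 4 °C, chemiluminescence on film. Bands quantified by densitometry, mean ± SD, Student's t-test.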

NRF2 (NRF2^Mut-KYSE180) = NRF2 (NRF2^Mut-KYSE180) (Homo sapiens, UniProt Q16236, D77V); assay: CHX chase analysis of NRF2 half-life in KYSE180 cells; type: cell-based; settings: PYR 10 μM, MIT 20 nM
NRF2 (NRF2^Mut-KYSE180), sequence (Q16236 whole entry D77V): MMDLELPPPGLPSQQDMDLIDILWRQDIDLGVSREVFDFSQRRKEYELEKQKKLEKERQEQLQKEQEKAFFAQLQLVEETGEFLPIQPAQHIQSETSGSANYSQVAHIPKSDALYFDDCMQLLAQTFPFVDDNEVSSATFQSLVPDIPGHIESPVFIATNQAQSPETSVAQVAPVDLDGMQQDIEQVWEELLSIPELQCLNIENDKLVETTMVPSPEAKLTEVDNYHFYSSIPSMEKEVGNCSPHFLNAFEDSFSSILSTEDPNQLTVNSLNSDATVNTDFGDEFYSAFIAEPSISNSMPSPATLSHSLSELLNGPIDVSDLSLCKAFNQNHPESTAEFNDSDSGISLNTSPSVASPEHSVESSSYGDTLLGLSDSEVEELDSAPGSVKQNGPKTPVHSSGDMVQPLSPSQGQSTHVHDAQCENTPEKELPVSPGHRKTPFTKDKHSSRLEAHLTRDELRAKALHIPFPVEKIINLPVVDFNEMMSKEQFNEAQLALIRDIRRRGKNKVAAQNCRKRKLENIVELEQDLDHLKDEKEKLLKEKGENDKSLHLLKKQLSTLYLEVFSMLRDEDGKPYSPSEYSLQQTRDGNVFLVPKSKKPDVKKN
Outline: (§1)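 Cells were grown in RPMI1640 GlutaMAX with 10% FBS and 1% penicillin/streptomycin at 37 °C, 5% CO₂. They were pre-incubated 4 h with test compound, then given 200 μg/ml cycloheximide to block protein synthesis. Cells were harvested at set time points after cycloheximide. Total lysates were run on SDS-PAGE and blotted for NRF2 and GAPDH, and band densities were used to calculate NRF2 half-life.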

[2] = system: NFE2L2 mRNA and NRF2 target genes; assay: qPCR of NFE2L2 mRNA and NRF2 target genes; type: cell-based, human
Outline: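 Gene expression quantified by real-time PCR using gene-specific primers and TaqMan probes on a 96-well real-time PCR system.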

NRF2 (NRF2^WT-KYSE450) = NRF2 (NRF2^WT-KYSE450) (Homo sapiens, UniProt Q16236); assay: CHX chase analysis of NRF2 half-life in KYSE450 cells; type: cell-based; settings: PYR 10 μM, MIT 20 nM
NRF2 (NRF2^WT-KYSE450), sequence (Q16236 whole entry): as the sequence (Q16236 whole entry D77V) above, with V77D counted along it
Outline: as §1

[3] = target: NRF2 ubiquitination (KYSE180) (Homo sapiens, UniProt Q16236, D77V); assay: NRF2-IP and ubiquitin western blotting in KYSE180 cells; type: cell-based; settings: NRF2^Mut-KYSE180; PYR 10 μM, MIT 20 nM; presence or absence of MG132
NRF2 ubiquitination (KYSE180), sequence (Q16236 whole entry D77V): as the sequence (Q16236 whole entry D77V) above
Outline: (§2)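 Cells treated with test compound, then with or without MG132 (10 μM), lysed in RIPA buffer. Lysate precleared on protein G agarose 1 h at 4 °C, then incubated with 1 μg anti-NRF2 antibody overnight at 4 °C with rotation. Immunocomplexes captured on protein G agarose 1.5 h at 4 °C, washed, boiled in 2X SDS loading buffer at 95 °C for 5 min, and immunoblotted for ubiquitin.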

[4] = humans, 50 mg/day, p.o., 3 weeks; cited from earlier work
KYSE180 cells = assay: High-content cytotoxicity screen; type: cell-based, human; settings: Homo sapiens, KYSE-180, 72 h, read-out: Cell proliferation (IC50, μM)
Outline: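 Cells were seeded at 1200/well in 384-well plates and cultured overnight. Test compound was added at […] serial dilution from 10 µM, in triplicate, for 3 days. Controls were 0.1% DMSO (negative), 30 µM benzethonium chloride and 0.1% Triton X-100 added just before staining (positive). Cells were stained with 0.5 µg/ml Hoechst and 100 nM YOYO1, four 4× images per well. Normalized total-cell and dead-cell percentages were fitted for IC₅₀.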

[5] = system: Sox2CreER;LSL-Nrf2^E79Q/+ mice; assay: Therapeutic effect on the NRF2^high esophageal phenotype in Sox2CreER; type: in vivo, mouse
Outline: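 Sox2CreER;LSL-Nrf2^E79Q/+ mice induced with tamoxifen (75 mg/kg/day i.p., 5 days), then given oral test compound in N-methyl-2-pyrrolidone:PEG300 (1:9). Part of forestomach resected at Week 1; rest of forestomach and esophageal epithelium taken at Week 3 sacrifice, with BrdU 50 mg/kg i.p. 2 h before. Analysis by Western blotting, H&E, and IHC (DAB, no-primary-antibody controls).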

[6] = system: NRF2 expression in NRF2^WT-KYSE450 cells; assay: NRF2 expression in KYSE450 cells; type: cell-based, human
Outline: (§3)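 Nuclear and cytosolic fractions prepared with an extraction kit, or whole-cell lysates in RIPA buffer. Proteins separated by SDS-PAGE, transferred to nitrocellulose, blocked and probed with primary antibody overnight at 4 °C. Chemiluminescence detected on film and quantified by densitometry; band data as mean ± SD, Student's t-test.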

[7] = system: human NRF2 target genes in KYSE70 cells; assay: RNAseq of KYSE70 cells; type: cell-based; settings: PYR 10 μM for 72 h, MIT 20 nM for 72 h
Outline: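 Total RNA from treated and control cells made into Illumina libraries and sequenced (150 bp). Reads aligned to hg38 with RefSeq annotation and counted per gene; DEGs called by fold-change cut-off and corrected p-values. Gene set enrichment analysis performed; overall NRF2 target-gene mRNA level calculated on natural log scale.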

[8] = target: NRF2 ubiquitination (KYSE70) (Homo sapiens, UniProt Q16236, W24C); assay: NRF2-IP and ubiquitin western blotting in KYSE70 cells; type: cell-based; settings: NRF2^Mut-KYSE70; PYR 10 μM, MIT 20 nM; presence or absence of MG132
NRF2 ubiquitination (KYSE70), sequence (Q16236 whole entry W24C): as the sequence (Q16236 whole entry D77V) above, with W24C, V77D counted along it
Outline: as §2

[9] = mice, i.p., cited from earlier work
[10] = system: mouse NRF2 target genes in the esophageal epithelium; assay: RNAseq of esophageal epithelium of Sox2CreER; type: in vivo; settings: PYR given after tamoxifen induction
Outline: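 Sox2CreER;LSL-Nrf2^E79Q/+ mice induced with tamoxifen (75 mg/kg/day i.p., 5 days), then dosed orally with test compound in N-methyl-2-pyrrolidone:PEG300 (1:9). Part of forestomach resected at Week 1; esophageal epithelium harvested at sacrifice, Week 3. Total RNA sequenced; data normalized; overall NRF2 target-gene expression calculated at natural log scale.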

[11] = Pharmacokinetics of PYR in mice, i.p.; type: in vivo; settings: 30 mg/kg/day; extrapolated from literature Cmax
global translation = assay: Protein synthesis assay; type: cell-based, human; settings: KYSE70; PYR 10 μM, MIT 20 nM; CHX positive control
Outline: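 KYSE70 cells (37 °C, 5% CO₂) seeded at 2000 cells/well in 96-well plates; exposed to test compound or cycloheximide (positive control) in triplicate. Global translation measured with a commercial protein synthesis assay kit per manufacturer's protocol; cells imaged on a high-content imager.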

DHFR = DHFR (Homo sapiens, UniProt P00374); assay: DHFR activity assay kit; type: biochemical; settings: KYSE70 cells
DHFR, sequence (P00374 whole entry): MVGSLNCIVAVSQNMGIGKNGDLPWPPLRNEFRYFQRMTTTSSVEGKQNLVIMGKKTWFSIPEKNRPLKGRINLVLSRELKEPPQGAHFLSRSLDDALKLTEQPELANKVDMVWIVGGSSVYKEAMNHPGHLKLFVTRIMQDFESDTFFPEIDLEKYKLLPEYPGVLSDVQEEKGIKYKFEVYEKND
Outline: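 Kit-based DHFR enzymatic assay followed by the decrease in A340nm over time; methotrexate 1 μM as reference DHFR inhibitor.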

[12] = system: NRF2 expression in Nrf2^WT MEEC; assay: NRF2 expression in mouse esophageal epithelial cells; type: cell-based
Outline: as §3

[13] = system: NRF2 and NQO1 expression in NRF2^Mut-KYSE70 cells; assay: Western blotting of NRF2 and NQO1 expression in KYSE70 cells; type: cell-based, human; settings: KYSE70 cells
Outline: as §3

[14] = PYR given after tamoxifen induction

CCc1nc(N)nc(N)c1-c1ccc(Cl)cc1 [PYR, Pyrimethamine]
Expression of nuclear NRF2 and cytoplasmic NQO1 [1]: inhibited the expression of nuclear NRF2 and cytoplasmic NQO1 in a dose- and time-dependent manner | Effect on NRF2 half-life (NRF2 (NRF2^Mut-KYSE180)): shortened NRF2 half-life | NFE2L2 mRNA and NRF2 target genes (AKR1B10, AKR1C2, AKR1C3, PGD, SLC7A11, TKT) by qPCR [2]: downregulation | Effect on NRF2 half-life (NRF2 (NRF2^WT-KYSE450)): not changed | NRF2 ubiquitination [3]: promoted NRF2 ubiquitination | Cmax [4]: 8.28 µM | IC50 (KYSE180 cells): > 10 µM | NRF2^high esophageal phenotype ([5]; 30 mg/kg/day, p.o.): effectively inhibited | Toxicity ([5]; 30 mg/kg/day, p.o.): no observed toxicity | Expression of NRF2 and its target genes (HMOX1 and AKR1C3) in the esophageal epithelium [5, 14]: significantly inhibited the expression | NQO1, GCLC and GCLM expression in the esophageal epithelium [5, 14]: inhibited, yet without statistical significance | NRF2 expression in the forestomach [5, 14]: significantly inhibited | NRF2 expression [6]: upregulated NRF2 expression | Overall mRNA expression level of human NRF2 target genes [7]: significantly reduced | NRF2 ubiquitination [8]: promoted NRF2 ubiquitination | Cmax ([9]; 12.5 mg/kg): 8.04 µM | Cmax ([9]; 25 mg/kg): 18.5 µM | Cmax ([9]; 50 mg/kg): 35.8 µM | Cmax ([9]; 75 mg/kg): 28.2 µM | Overall mRNA expression level of mouse NRF2 target genes in the esophageal epithelium [10]: significantly inhibited the overall mRNA expression level | Concentration expected in mouse tissues [11]: ~10 µM | Global translation (global translation): Neither PYR (10 μM) nor MIT (20 nM) inhibited global translation | Concentration from which DHFR activity is significantly inhibited (DHFR): ≥ 5 µM | NRF2 expression [12]: upregulated NRF2 expression | Expression of nuclear NRF2 and cytoplasmic NQO1 [13]: inhibited the expression of nuclear NRF2 and cytoplasmic NQO1 in a dose- and time-dependent manner
